Laboratory results published in the EternaBench riboswitch data.

Tested on: MS2 coat protein
Assay: apparent Kd, MS2 coat protein; higher = weaker binding; RNA-MaP array; FMN 200 µM where present
How it was run: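 Stalled E. coli RNA polymerase transcribed the designs on Illumina sequencing-chip clusters. SNAP-549-labelled MS2 coat protein was titrated from 0.7 or 1.5 nM, doubling to 3 µM, without and then with constant ligand, in 100 mM Tris-HCl pH 7.5, 80 mM KCl, 4 mM MgCl2, BSA, DTT, yeast tRNA and Tween-20. Per-cluster binding curves were fitted to green signal normalised to red-channel RNA signal and control-cluster median Fmax. The apparent Kd is the median of the filtered fits.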

[1] = designed as: ON switch for flavin mononucleotide, no ligand
[2] = ligand present: flavin mononucleotide, designed as: ON switch for flavin mononucleotide
[3] = designed as: OFF switch for flavin mononucleotide, no ligand
[4] = ligand present: flavin mononucleotide, designed as: OFF switch for flavin mononucleotide

Sequence: GCGAUUUUGUAGAAGGUACGUUAUAAGACAAUGUAAGGAUAUACUGACAUGAGGAUCACCCAUGUAUAAAUAGUUAACAGUCGC
- apparent Kd [1]: 0.00889 µM
- apparent Kd [2]: 0.00668 µM

Sequence: GCGCAAGCAUGAGGAUAUUUAUUAAAUAAUAAUAAAGAAGGCAUGUCAAAUGACAUGAGGAUCACCCAUGUUGGCAAAAUGCGC
- apparent Kd [1]: 0.0459 µM
- apparent Kd [2]: 0.00977 µM

Sequence: GCGCGAAGCUAGGAUAUGGGAGCCGAAAGGCUCCCAGAAGGAGCCACAUGAGGAUCACCCAUGUGGUGAUCCUG
- apparent Kd [3]: 0.0186 µM
- apparent Kd [4]: 0.0386 µM

Sequence: GCGCUGCGAGGAUAUACAUGAGGAUCACCCAUGUGUCGGCAGCCAUGCUAGUACAAAUGUAGAAGGCGCGUAAA
- apparent Kd [3]: 0.0168 µM
- apparent Kd [4]: 0.0178 µM

Sequence: GCGGAGUGAGGAUAUCCAAUUUAACGUACCAAUUAGGUACGGGAGAAGGCACAUGAGGAUCACCCAUGUACCGC
- apparent Kd [3]: 0.0724 µM
- apparent Kd [4]: 0.0535 µM

Sequence: GCGGCUAGUGCAGGAUAUCGGCGCGUGUAGUGCCGAGAAGGGCACAUGAGGAUCACCCAUGUGAUCAAUCACUGCUAAGGCCGC
- apparent Kd [3]: 0.00526 µM
- apparent Kd [4]: 0.0054 µM

Sequence: GCGGUACAUGAGGAUCACCCAUGUCAGGAUAUCCGCUGUUUGUUAAUAAACAGGCGGUGGAGAAGGGACUUCGC
- apparent Kd [3]: 0.0349 µM
- apparent Kd [4]: 0.0367 µM

Sequence: GCGGUACAUGAGGAUCACCCAUGUCAGGAUAUCCGCUGUUUGUUAAUAAGCAGGCGGUGGAGAAGGGACUUCGC
- apparent Kd [3]: 0.032 µM
- apparent Kd [4]: 0.0331 µM

Sequence: GCGUAAGUCACAGGAUAUCCAACAUGAGGAUCACCCAUGUAAAAGUGCCGCAUUAGAAUGCGACUGGAGAAGGGUGAUUCGUCG
- apparent Kd [1]: 0.0513 µM
- apparent Kd [2]: 0.0234 µM

Sequence: GCGUAAUAGGUGUAGCUAGUCGUGCAAGAAGGGUGGUGAACAUGAGGAUCACCCAUGUGGUCAGUACAGGAUAUUGCUAUACGA
- apparent Kd [1]: 0.561 µM
- apparent Kd [2]: 0.162 µM

Sequence: GCGUCAGAAUUAAUUGUGACAAGCAGAAGGCUAUAUCUUAUGUUAGACAUGAGGAUCACCCAUGUAGAGGAUAUGCAGUUACAC
- apparent Kd [3]: 0.00787 µM
- apparent Kd [4]: 0.0142 µM

Sequence: GCGUUACAUGAGGAUCACCCAUGUGAGGAUAUGGUUCGGUACUGUCCUGUCGCGUACUCCAGAAGGCACGUGUC
- apparent Kd [3]: 0.0313 µM
- apparent Kd [4]: 0.0347 µM

Sequence: GCGUUCUUGUAGAAGGUACAUACAAUAUCUUUUUAACACAUGACACAUGAGGAUCACCCAUGUUGUAAGGAUAUACAUGAACGC
- apparent Kd [1]: 0.0068 µM
- apparent Kd [2]: 0.00691 µM

Sequence: GCGUUCUUGUAGAAGGUACAUACAAUCUCUUUUUAACACAUGACACAUGAGGAUCACCCAUGUUGUAAGGAUAUACAUGAACGC
- apparent Kd [1]: 0.0087 µM
- apparent Kd [2]: 0.00886 µM

Sequence: GCGUUGAACGAGAAGGCCAAUACAUGAGGAUCACCCAUGUUUAGAUGUUUUGGAGGAUAUCGUACGUCGUCUCAUGAGCAACGC
- apparent Kd [3]: 0.00668 µM
- apparent Kd [4]: 0.00792 µM

Sequence: GCGUUGAUGUAGAAGGUACAUGAAUAUAUUUAAUACCUCAAGUAACAUGAGGAUCACCCAUGUAGUAAGGAUAUACAUGAACGC
- apparent Kd [1]: 0.0886 µM
- apparent Kd [2]: 0.0561 µM

Sequence: GCGUUGUACGAGAAGGCCAAUACAUGAGGAUCACCCAUGUUAAGUUGUUUUGGAGGAUAUCGAUCACAUUCAAUAAUGCAACGC
- apparent Kd [3]: 0.00671 µM
- apparent Kd [4]: 0.00577 µM

Sequence: GCUACUACAUGAGGAUCACCCAUGUAUCCGUAGCGGGCCGCACAGGAUAUCAACCUCGGAAGAGGUGAGAAGGGUGAUACUCAU
- apparent Kd [1]: 0.0232 µM
- apparent Kd [2]: 0.0381 µM

Sequence: GCUAGUAUUGCAGGAUAUUGAGAAUAAUUAUUACAAGAAGGGCAUAACAUGAGGAUCACCCAUGUUUUCCUUAAUGAUACUAGC
- apparent Kd [3]: 0.00533 µM
- apparent Kd [4]: 0.00559 µM

Sequence: GCUGACGAUGUAGGAUAUCUCGACGAUAAGUCGAGAGAAGGACAUGAGGAUCACCCAUGUAAAAUCCCGUCAGCGAGGAAACUC
- apparent Kd [3]: 0.0164 µM
- apparent Kd [4]: 0.0231 µM

Sequence: GCUGCAUAGGCAGGAUAUGCAAAAGCAGAUGCAAAGCAUUUGUAAAACACAUGAGGAUCACCCAUGUAGAAGGGCCUGUGCAGU
- apparent Kd [3]: 0.0218 µM
- apparent Kd [4]: 0.0215 µM

Sequence: GCUGCCGAUGCAGGAUAUCAGCACGUGUAGUGCUGAGAAGGGCACAUGAGGAUCACCCAUGUGAUCAAUUAAUAUCCGUGCAGC
- apparent Kd [3]: 0.00589 µM
- apparent Kd [4]: 0.00778 µM

Sequence: GCUGCGCGAGGAUAUGCGGUUUGUGCUUUGGCCCGUGGCGUACAUGAGGAUCACCCAUGUAGAAGGCGUGUGGG
- apparent Kd [3]: 0.0215 µM
- apparent Kd [4]: 0.0217 µM

Sequence: GCUGCGUACGCAGGAUAUACAUGAGGAUCACCCAUGUAACUCGAACUCUAAGCGGGUGCGCGCAUGUAGAAGGGCGGGCGAGCC
- apparent Kd [3]: 0.035 µM
- apparent Kd [4]: 0.0679 µM

Sequence: GCUGGUCAAGGAUAUGCAAUCGUGCUUCGGCACGUAAGAUCACAUGAGGAUCACCCAUGUAGAAGGUGACCAGC
- apparent Kd [3]: 0.0225 µM
- apparent Kd [4]: 0.0598 µM

Sequence: GCUGUCGCAUGAGGAUAUGGACUGCUUUGCAGUCCAGAAGGCAUGUCAAUAGACAUGAGGAUCACCCAUGUAGUUAAGACAGCA
- apparent Kd [1]: 0.704 µM
- apparent Kd [2]: 0.0424 µM

Sequence: GCUGUCGCAUGAGGAUAUGGUCAGCUUUGCUGACCAGAAGGCAUGUCAAUAGACAUGAGGAUCACCCAUGUAGUUAAGACAGCA
- apparent Kd [1]: 0.717 µM
- apparent Kd [2]: 0.0492 µM

Sequence: GCUGUCGCGUGAGGAUAUGGUCGGCUGUGCUGACCAGAAGGCAUGUCAAUAGACAUGAGGAUCACCCAUGUGGUUAGGGCGGCU
- apparent Kd [1]: 0.865 µM
- apparent Kd [2]: 0.127 µM
